Activity calls are given as the source filed them. The calls are words filed in the database; no cut-off is given here.
Assays:
[1] = test system: U-87 MG; assay: Antiproliferative activity against human U87 cells assessed as reduction in cell viability at 1 uM after 72 hrs by CellTiter Glo assay; format: functional, cell-based; settings: U-87MG ATCC
[2] = test system: A549; assay: Antiproliferative activity against human A549 cells assessed as reduction in cell viability at 1 uM after 72 hrs by CellTiter Glo assay; format: functional, cell-based
[3] = test system: HCT-116; assay: Antiproliferative activity against human HCT-116 cells assessed as reduction in cell viability at 1 uM after 72 hrs by CellTiter Glo assay; format: functional, cell-based
[4] = test system: A549; assay: Antiproliferative activity against human A549 cells assessed as reduction in cell viability at 10 uM after 72 hrs by CellTiter Glo assay; format: functional, cell-based
[5] = test system: U-87 MG; assay: Antiproliferative activity against human U87 cells assessed as reduction in cell viability at 10 uM after 72 hrs by CellTiter Glo assay; format: functional, cell-based; settings: U-87MG ATCC
[6] = test system: U-87 MG; assay: Antiproliferative activity against human U87 cells assessed as reduction in cell viability after 72 hrs by CellTiter Glo assay; format: functional, cell-based, U-87MG ATCC
Method in brief: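 U87-MG glioblastoma cells (ATCC) grown in DMEM with 10% FCS and 1% L-glutamine at 37 °C under 5% CO2. Seeded at 3 × 10³ cells/well, cultured 24 h, then treated at 10 final concentrations serially diluted in medium; vehicle-treated controls. CellTiter-Glo luminescence read after 72 h. Triplicate runs; IC50 from four- or five-parameter logistic curves.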

[7] = test system: A549; assay: Antiproliferative activity against human A549 cells assessed as reduction in cell viability after 72 hrs by CellTiter Glo assay; format: functional, cell-based; settings: A549, 72 h
Method in brief: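 A549 cells (ATCC) grown in RPMI 1640 with 10% FCS and 1% L-glutamine at 37 °C under 5% CO2. Seeded at 3 × 10³ cells/well and cultured 24 h, then given 10 final concentrations from serial dilution in medium; vehicle controls. After 72 h, viability read by CellTiter-Glo luminescence. Run in triplicate; IC50 from four- or five-parameter logistic fits.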

[8] = test system: HCT-116; assay: Antiproliferative activity against human HCT-116 cells assessed as reduction in cell viability at 10 uM after 72 hrs by CellTiter Glo assay; format: functional, cell-based
[9] = test system: HCT-116; assay: Antiproliferative activity against human HCT-116 cells assessed as reduction in cell viability after 72 hrs by CellTiter Glo assay; format: functional, cell-based; settings: HCT-116, 72 h
Method in brief: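 HCT-116 (ATCC) grown in McCoy's 5A with 10% FCS, 1% L-glutamine, 37 °C, 5% CO2. Seeded 3 × 10³ cells/well; after 24 h treated with 10 final concentrations by serial dilution in medium; vehicle controls; triplicate. Luminescent viability read-out after 72 h, reagent 15 min. IC50 from four- or five-parameter logistic fit of dose-response curves.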

| Structure (SMILES) | Activity [1] | Activity [2] | Activity [3] | Activity [4] | Activity [5] | IC50 [6] [µM] | IC50 [7] [µM] | Activity [8] | IC50 [9] [µM] |
| --- | --- | --- | --- | --- | --- | --- | --- | --- | --- |
| C=C(C)[C@@H]1[C@H]2OC(=O)[C@@H]1[C@]1(O)[C@H]3O[C@H]3[C@]3(C[C@@H]([C@H](C)OC(=O)CCCCCCCCC)C(=O)O3)[C@]1(C)[C@@H]2O | inactive | inactive | inactive | – | – | – | – | – | – |
| C=C(C)[C@@H]1[C@H]2OC(=O)[C@@H]1[C@]1(O)[C@H]3O[C@H]3[C@]3(C[C@H]([C@H](C)OC(=O)CCCCCCCCCCC)C(=O)O3)[C@]1(C)[C@@H]2O | inactive | inactive | inactive | – | – | – | – | – | – |
| C=C(C)[C@@H]1[C@H]2OC(=O)[C@@H]1[C@]1(O)[C@H]3O[C@H]3[C@]3(C/C(=C\C)C(=O)O3)[C@]1(C)[C@@H]2O | inactive | inactive | inactive | – | – | – | – | – | – |
| C=C(C)[C@@H]1[C@H]2OC(=O)[C@@H]1[C@]1(O)[C@H]3O[C@H]3[C@]3(C[C@H]([C@H](C)OC(=O)CCCCCCCCCCCCCCC)C(=O)O3)[C@]1(C)[C@@H]2O | inactive | inactive | inactive | – | – | – | – | – | – |
| C=C(C)[C@@H]1[C@H]2OC(=O)[C@@H]1[C@]1(O)[C@H]3O[C@H]3[C@]3(C[C@@H]([C@H](C)OC(=O)CCCCCCCCCCC)C(=O)O3)[C@]1(C)[C@@H]2O | inactive | inactive | inactive | – | – | – | – | – | – |
| C=C(C)[C@@H]1[C@H]2OC(=O)[C@@H]1[C@]1(O)[C@H]3O[C@H]3[C@]3(C[C@@H]([C@H](C)O)C(=O)O3)[C@]1(C)[C@@H]2O | inactive | inactive | inactive | – | – | – | – | – | – |
| C=C(C)[C@@H]1[C@H]2OC(=O)[C@@H]1[C@]1(O)[C@H]3O[C@H]3[C@]3(C[C@H]([C@H](C)OC(=O)CCCCCCCCCCCCC)C(=O)O3)[C@]1(C)[C@@H]2O | inactive | inactive | inactive | – | – | – | – | – | – |
| CO[C@@H](C)[C@@]1(O)C[C@@]2(OC1=O)[C@@H]1O[C@@H]1[C@@]1(O)[C@H]3C(=O)O[C@H]([C@H]3C(C)C)[C@@H](O)[C@]12C | inactive | inactive | inactive | – | – | – | – | – | – |
| C=C(C)[C@@H]1[C@H]2OC(=O)[C@@H]1[C@]1(O)[C@H]3O[C@H]3[C@]3(C[C@@H]([C@H](C)O)C(=O)O3)[C@]1(C)[C@@H]2OC(=O)CCCCCCCCCCC | inactive | inactive | inactive | Active | Active | 0.7 | 5.8 | Active | – |
| COc1cccc2c1C(=O)c1c(O)c3c(c(O)c1C2=O)C[C@@](O)(C(=O)CO)C[C@@H]3O[C@H]1C[C@H](N)[C@H](O)[C@H](C)O1 [DOXORUBICIN] | – | – | – | – | – | 99.6 | 90 | – | 56.6 |
| C=C(C)[C@@H]1[C@H]2OC(=O)[C@@H]1[C@]1(O)[C@H]3O[C@H]3[C@]3(C[C@H]([C@H](C)OC(=O)CCCCCCCCC)C(=O)O3)[C@]1(C)[C@@H]2O | inactive | inactive | inactive | – | – | – | – | – | – |
| CCCCCCCCCC(=O)O[C@@H]1[C@@H]2OC(=O)[C@@H]([C@@H]2C(C)C)[C@]2(O)[C@H]3O[C@H]3[C@]3(C[C@](O)([C@H](C)OC)C(=O)O3)[C@]12C | inactive | inactive | inactive | Active | Active | 0.7 | 5.8 | Active | – |
| C=C(C)[C@@H]1[C@H]2OC(=O)[C@@H]1[C@]1(O)[C@H]3O[C@H]3[C@]3(CO3)[C@]1(C)[C@@H]2O | inactive | inactive | inactive | – | – | – | – | – | – |
| C=C(C)[C@@H]1[C@H]2OC(=O)[C@@H]1[C@]1(O)[C@H]3O[C@H]3[C@]3(CO3)[C@]1(C)[C@@H]2OC(=O)CCCCCCCCCCC | inactive | inactive | inactive | Active | Active | – | – | Active | – |
| C=C(C)[C@@H]1[C@H]2OC(=O)[C@@H]1[C@]1(O)[C@H]3O[C@H]3[C@]3(C[C@](O)([C@H](C)OC)C(=O)O3)[C@]1(C)[C@@H]2O | inactive | inactive | inactive | – | – | – | – | – | – |
